Measurements taken from ChEMBL document CHEMBL3877308, “Design, synthesis and in vitro biological evaluation of oligopeptides targeting E. coli type I signal peptidase (LepB)” (Bioorg Med Chem, 2017).
pIC50: −log10 of the molar value. Converted amounts (≈) assume the structure as drawn.

How the values were obtained:
[1] = biological target: Signal peptidase I (Escherichia coli K-12) (UniProt P00803); test: Inhibition of full length Escherichia coli His6-tagged LepB expressed in Escherichia coli C43(DE3) at 100 uM using dabcyl-VEVGGTATAGAFSRPGLE-(EDANS) as substrate preincubated for 10 mins followed by substrate addition measured for 2 hrs by FRET assay relative to control
In short: (§1)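 Enzyme came from the membrane fraction, extracted with 1% reduced Triton X-100 and purified by metal-chelation chromatography in 0.5% detergent. FRET pair was dabcyl acceptor and EDANS donor. EcLepB (final about 50 nM) was pre-incubated with compound 10 min at 22 °C. Reaction was then run with 8 µM substrate, following the linear fluorescence increase at 22 °C for 2 h.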

Signal peptidase I = Signal peptidase I (Escherichia coli K-12, UniProt P00803); test: Inhibition of full length Escherichia coli His6-tagged LepB expressed in Escherichia coli C43(DE3) using dabcyl-VEVGGTATAGAFSRPGLE-(EDANS) as substrate preincubated for 10 mins followed by substrate addition measured for 2 hrs by FRET assay
In short: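 Enzyme extracted from the membrane fraction with 1% reduced Triton X-100 and purified by metal-chelation chromatography in 0.5% detergent. Enzyme (final ~50 nM) was pre-incubated with compound for 10 min at 22 °C. The linear rise in EDANS donor fluorescence (dabcyl acceptor) was then followed at 22 °C for 2 h. IC50 came from non-linear regression of sigmoidal rate-versus-concentration curves.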

[2] = biological target: Signal peptidase I (Escherichia coli K-12) (UniProt P00803); test: (§2) Inhibition of full length Escherichia coli His6-tagged LepB expressed in Escherichia coli C43(DE3) assessed as residual activity at 2.5 uM using dabcyl-VEVGGTATAGAFSRPGLE-(EDANS) as substrate preincubated for 10 mins followed by substrate addition measured for 2 hrs by FRET assay relative to control; in short: as §1
[3] = biological target: Signal peptidase I (Escherichia coli K-12) (UniProt P00803); test: Inhibition of full length Escherichia coli His6-tagged LepB expressed in Escherichia coli C43(DE3) assessed as residual activity at 5 uM using dabcyl-VEVGGTATAGAFSRPGLE-(EDANS) as substrate preincubated for 10 mins followed by substrate addition measured for 2 hrs by FRET assay relative to control; in short: as §1
[4] = biological target: Signal peptidase I (Escherichia coli K-12) (UniProt P00803); test: as §2, with “0.002” for “2.5”; in short: as §1
[5] = biological target: Signal peptidase I (Escherichia coli K-12) (UniProt P00803); test: as §2, with “0.005” for “2.5”; in short: as §1
[6] = biological target: Signal peptidase I (Escherichia coli K-12) (UniProt P00803); test: as §2, with “1.25” for “2.5”; in short: as §1
[7] = biological target: Signal peptidase I (Escherichia coli K-12) (UniProt P00803); test: as §2, with “0.625” for “2.5”; in short: as §1
[8] = biological target: Signal peptidase I (Escherichia coli K-12) (UniProt P00803); test: as §2, with “0.313” for “2.5”; in short: as §1
[9] = biological target: Signal peptidase I (Escherichia coli K-12) (UniProt P00803); test: as §2, with “0.156” for “2.5”; in short: as §1
[10] = biological target: Signal peptidase I (Escherichia coli K-12) (UniProt P00803); test: as §2, with “0.078” for “2.5”; in short: as §1
[11] = biological target: Signal peptidase I (Escherichia coli K-12) (UniProt P00803); test: as §2, with “0.039” for “2.5”; in short: as §1
[12] = biological target: Signal peptidase I (Escherichia coli K-12) (UniProt P00803); test: as §2, with “0.02” for “2.5”; in short: as §1
[13] = biological target: Signal peptidase I (Escherichia coli K-12) (UniProt P00803); test: as §2, with “0.01” for “2.5”; in short: as §1
[14] = biological target: Signal peptidase I (Escherichia coli K-12) (UniProt P00803); test: as §2, with “0.001” for “2.5”; in short: as §1
[15] = biological target: Signal peptidase I (Escherichia coli K-12) (UniProt P00803); test: as §2, with “0.0005” for “2.5”; in short: as §1
Escherichia coli [16] = test: Antibacterial activity against wild type Escherichia coli ATCC 25922 after 16 to 20 hrs by broth microdilution assay; assay type: functional
In short: (§3)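 MIC by broth microdilution in cation-adjusted Mueller-Hinton II medium, following EUCAST and CLSI guidelines; panel of Gram-negative strains plus S. aureus ATCC 29213.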

Escherichia coli [17] = test: Antibacterial activity against Escherichia coli CH3130 harboring tolC deletion mutant after 16 to 20 hrs by broth microdilution assay; assay type: functional
In short: (§4)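 Broth microdilution MIC in cation-adjusted Mueller-Hinton II medium, following EUCAST and CLSI guidelines; tested on a panel of Gram-negative strains plus S. aureus ATCC 29213 (wild-type).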

Escherichia coli [18] = test: Antibacterial activity against Escherichia coli D22 harboring lpxC mutant after 16 to 20 hrs by broth microdilution assay; assay type: functional; in short: as §4
Pseudomonas aeruginosa [19] = test: Antibacterial activity against wild type Pseudomonas aeruginosa PAO1 after 16 to 20 hrs by broth microdilution assay; assay type: functional; in short: as §3
Pseudomonas aeruginosa [20] = test: Antibacterial activity against wild type Pseudomonas aeruginosa PAO750 harboring efflux defective mutant after 16 to 20 hrs by broth microdilution assay; assay type: functional; in short: as §4
Klebsiella pneumoniae = test: Antibacterial activity against wild type Klebsiella pneumoniae […] after 16 to 20 hrs by broth microdilution assay; assay type: functional; in short: as §3
Staphylococcus aureus = test: Antibacterial activity against wild type Staphylococcus aureus ATCC 29213 after 16 to 20 hrs by broth microdilution assay; assay type: functional; in short: as §3
Acinetobacter baumannii = test: Antibacterial activity against wild type Acinetobacter baumannii ATCC 19606 after 16 to 20 hrs by broth microdilution assay; assay type: functional; in short: as §3
[21] = Cytotoxicity against human HepG2 cells assessed as reduction in cell viability after 72 hrs by fluorescein diacetate dye based fluorometric microculture assay; assay type: toxicity
In short: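 FMCA on HepG2 cells read at 72 h. Survival index (%) is fluorescence in test wells as percent of control cultures, with blank values subtracted. IC50 was obtained by non-linear regression of log concentration-effect curves.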

[22] = Hemolytic activity against human RBC at 100 uM after 45 mins by spectrophotometric method relative to control; assay type: ADME, cell-based, Erythrocyte; conditions: red blood cells (RBC), read-out: Activity
In short: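 Hemolysis was tested using red blood cells from heparinized human blood.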

[23] = biological target: Signal peptidase I (Escherichia coli K-12) (UniProt P00803); test: Inhibition of full length Escherichia coli His6-tagged LepB expressed in Escherichia coli C43(DE3) assessed as residual activity at 10 uM using dabcyl-VEVGGTATAGAFSRPGLE-(EDANS) as substrate preincubated for 10 mins followed by substrate addition measured for 2 hrs by FRET assay relative to control; in short: as §1

Chain of Signal peptidase I (P00803 whole entry): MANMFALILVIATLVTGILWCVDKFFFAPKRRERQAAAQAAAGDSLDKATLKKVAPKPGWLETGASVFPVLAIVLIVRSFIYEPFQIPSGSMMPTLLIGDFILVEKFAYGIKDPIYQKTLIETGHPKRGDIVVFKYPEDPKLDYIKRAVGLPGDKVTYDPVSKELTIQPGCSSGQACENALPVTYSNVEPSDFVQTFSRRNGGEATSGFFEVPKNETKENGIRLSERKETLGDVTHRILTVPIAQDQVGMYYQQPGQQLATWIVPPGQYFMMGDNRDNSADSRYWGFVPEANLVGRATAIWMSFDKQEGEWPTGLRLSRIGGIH
Chain of Signal peptidase I (Escherichia coli K-12) (P00803 whole entry): as above

Structure (SMILES) | inhibition [1] [%] | pIC50 (Signal peptidase I) | Activity [2] [%] | Activity [3] [%] | Activity [4] [%] | Activity [6] [%] | Activity [7] [%] | Activity [9] [%] | Activity [13] [%] | MIC (Escherichia coli [16]) [µg/mL] | MIC (Escherichia coli [17]) [µg/mL] | MIC (Escherichia coli [18]) [µg/mL] | MIC (Pseudomonas aeruginosa [19]) [µg/mL] | MIC (Pseudomonas aeruginosa [20]) [µg/mL] | MIC (Klebsiella pneumoniae) [µg/mL] | MIC (Staphylococcus aureus) [µg/mL] | MIC (Acinetobacter baumannii) [µg/mL] | IC50 at 72 h [21] [µM] | hemolysis at 0.75 h, 100 µM [22] [%] | further results
CC(=O)N[C@@H](C)C(=O)N[C@@H](CC(N)=O)C(=O)N[C@@H](C)C(=O)C(=O)NCc1cccc2ccccc12 | 26.6 | – | – | – | – | – | – | – | – | – | – | – | – | – | – | – | – | – | – | –
CCCCCCc1ccc(-c2ccc(C(=O)N3CCC[C@H]3C(=O)N[C@H](C(=O)N[C@@H](C)C(=O)N[C@@H](CC(N)=O)C(=O)N[C@@H](C)B3O[C@@H]4C[C@@H]5C[C@@H](C5(C)C)[C@]4(C)O3)[C@H](C)O)cc2)cc1 | > 50 | 7.92 | 7.64 | 11.2 | 92.8 | 11.4 | 16 | 16.9 | 57 | > 64 | 64 (≈ 73.5 µM) | 16 (≈ 18.4 µM) | > 64 | > 64 | > 64 | 4 (≈ 4.59 µM) | > 64 | 4.7 | 1.1 | Activity [5]: 82.2%; Activity [8]: 17.4%; Activity [10]: 11.5%; Activity [11]: 16.8%; Activity [12]: 51.2%; Activity [14]: 94.4%; Activity [15]: 100%
CCCCCCc1ccc(-c2ccc(C(=O)N3CC(CN)C[C@H]3C(=O)N[C@H](C(=O)N[C@@H](C)C(=O)N[C@@H](CC(N)=O)C(=O)N[C@@H](C)B3O[C@@H]4C[C@@H]5C[C@@H](C5(C)C)[C@]4(C)O3)[C@H](C)O)cc2)cc1 (stereo partly specified) | > 50 | 7.74 | 0.353 | 4.04 | 88.8 | 0.881 | 5.53 | 6.31 | 81.6 | 32 (≈ 35.6 µM) | 4 (≈ 4.44 µM) | 1 (≈ 1.11 µM) | 64 (≈ 71.1 µM) | 8 (≈ 8.89 µM) | 16 (≈ 17.8 µM) | 0.5 (≈ 0.556 µM) | 32 (≈ 35.6 µM) | 18.6 | 5.7 | Activity [23]: 3.93%; Activity [12]: 37.6%; Activity [14]: 89.7%; Activity [15]: 99.3%
CCCCc1ccc(-c2ccc(C(=O)N[C@@H](CCN)C(=O)N[C@H](C(=O)N[C@@H](C)C(=O)N[C@@H](CCCCN)C(=O)N[C@@H](C)B3O[C@@H]4C[C@@H]5C[C@@H](C5(C)C)[C@]4(C)O3)[C@H](C)O)cc2)cc1 | – | 6.96 | 3.33 | 0.501 | 98.2 | 0.522 | 6.98 | 25.3 | 86.8 | 8 (≈ 9.3 µM) | 4 (≈ 4.65 µM) | 1 (≈ 1.16 µM) | 32 (≈ 37.2 µM) | 8 (≈ 9.3 µM) | 2 (≈ 2.33 µM) | < 0.125 | 32 (≈ 37.2 µM) | 12.5 | 12.8 | Activity [23]: -0.117%; Activity [8]: 18.9%; Activity [10]: 72.7%; Activity [11]: 80.2%
CC(=O)N1CCC[C@H]1C(=O)N[C@H](C(=O)N[C@@H](C)C(=O)N[C@@H](CC(N)=O)C(=O)N[C@@H](C)B1O[C@@H]2C[C@@H]3C[C@@H](C3(C)C)[C@]2(C)O1)C(C)O (single isomer, unassigned) | 26 | – | – | – | – | – | – | – | – | – | – | – | – | – | – | – | – | – | – | –
CCCCCCCCCC(=O)N1CCC[C@H]1C(=O)N[C@H](C(=O)N[C@@H](C)C(=O)N[C@@H](CC(N)=O)C(=O)N[C@@H](C)C(=O)N1CCC[C@H]1C(=O)NC)[C@H](C)O | 31.3 | – | – | – | – | – | – | – | – | – | – | – | – | – | – | – | – | – | – | –
CC(=O)N[C@@H](C)C(=O)N[C@@H](CC(N)=O)C(=O)N[C@@H](C)C(=O)C(=O)NC(C)(C)C | 13.3 | – | – | – | – | – | – | – | – | – | – | – | – | – | – | – | – | – | – | –
CC(=O)N1CCC[C@H]1C(=O)N[C@H](C(=O)N[C@@H](C)C(=O)N[C@@H](CC(N)=O)C(=O)N[C@@H](C)C(=O)C(=O)NC(C)(C)C)[C@H](C)O | 22.5 | – | – | – | – | – | – | – | – | – | – | – | – | – | – | – | – | – | – | –
